Results from ChEMBL document CHEMBL1151761, “Radiohalogenated prostate-specific membrane antigen (PSMA)-based ureas as imaging agents for prostate cancer” (J Med Chem, 2008).

Columns and labels:
Type in all cases: ADME, organism-based
[1] = Ratio of drug level in PC3 PIP tumor to PC3 flu tumor of human PSMA expressing PC3 PIP and PSMA deficient human PC3 flu cells xenografted SCID mouse at 2 uCi, iv after 2 hrs; details: in vivo
Outline: (§1)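 Male SCID mice carried subcutaneous PSMA+ PC-3 PIP (left shoulder) and PC-3 flu (right shoulder) xenografts, 1-5 × 10^6 cells in HBSS, and were used at 3-5 mm tumor diameter. Tail-vein injection of 2 µCi radioligand; four mice per time point, killed by cervical dislocation. %ID/g from a standard dilution of the dose, decay-corrected, mean ± SD; PIP tumor:organ ratios.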

Spleen = assay: Biodistribution in spleen of PSMA expressing human PC3 PIP and PSMA deficient human PC3 flu cells xenografted SCID mouse at 2 uCi, iv after 30 mins; details: in vivo, 0.5 h
[2] = Biodistribution in small intestine of PSMA expressing human PC3 PIP and PSMA deficient human PC3 flu cells xenografted SCID mouse at 2 uCi, iv after 30 mins; details: in vivo, 0.5 h; outline: as §1
[3] = Biodistribution in PC3 flu tumor of PSMA expressing human PC3 PIP and PSMA deficient human PC3 flu cells xenografted SCID mouse at 2 uCi, iv after 30 mins; details: in vivo, 0.5 h; outline: as §1
Blood [4] = assay: Biodistribution in blood of PSMA expressing human PC3 PIP and PSMA deficient human PC3 flu cells xenografted SCID mouse at 2 uCi, iv after 60 mins; details: in vivo, 1 h
Heart = assay: Biodistribution in heart of PSMA expressing human PC3 PIP and PSMA deficient human PC3 flu cells xenografted SCID mouse at 2 uCi, iv after 60 mins; details: in vivo, 1 h
Stomach [5] = assay: Biodistribution in stomach of PSMA expressing human PC3 PIP and PSMA deficient human PC3 flu cells xenografted SCID mouse at 2 uCi, iv after 60 mins; details: in vivo, 1 h
Kidney = assay: Biodistribution in kidney of PSMA expressing human PC3 PIP and PSMA deficient human PC3 flu cells xenografted SCID mouse at 2 uCi, iv after 60 mins; details: in vivo, 1 h
Muscle tissue [6] = assay: Biodistribution in muscle of PSMA expressing human PC3 PIP and PSMA deficient human PC3 flu cells xenografted SCID mouse at 2 uCi, iv after 60 mins; details: in vivo, 1 h
[7] = Biodistribution in large intestine of PSMA expressing human PC3 PIP and PSMA deficient human PC3 flu cells xenografted SCID mouse at 2 uCi, iv after 60 mins; details: in vivo, 1 h; outline: as §1
[8] = Biodistribution in PC3 flu tumor of PSMA expressing human PC3 PIP and PSMA deficient human PC3 flu cells xenografted SCID mouse at 2 uCi, iv after 60 mins; details: in vivo, 1 h; outline: as §1
Stomach [9] = assay: Biodistribution in stomach of PSMA expressing human PC3 PIP and PSMA deficient human PC3 flu cells xenografted SCID mouse at 2 uCi, iv after 2 hrs; details: in vivo
[10] = Biodistribution in small intestine of PSMA expressing human PC3 PIP and PSMA deficient human PC3 flu cells xenografted SCID mouse at 2 uCi, iv after 2 hrs; details: in vivo; outline: as §1
[11] = Biodistribution in PC3 PIP tumor of PSMA expressing human PC3 PIP and PSMA deficient human PC3 flu cells xenografted SCID mouse at 2 uCi, iv after 2 hrs; details: in vivo
Liver [12] = assay: Biodistribution in liver of PSMA expressing human PC3 PIP and PSMA deficient human PC3 flu cells xenografted SCID mouse at 2 uCi, iv after 5 hrs; details: in vivo
Stomach [13] = assay: Biodistribution in stomach of PSMA expressing human PC3 PIP and PSMA deficient human PC3 flu cells xenografted SCID mouse at 2 uCi, iv after 5 hrs; details: in vivo
Muscle tissue [14] = assay: Biodistribution in muscle of PSMA expressing human PC3 PIP and PSMA deficient human PC3 flu cells xenografted SCID mouse at 2 uCi, iv after 5 hrs; details: in vivo
[15] = Biodistribution in small intestine of PSMA expressing human PC3 PIP and PSMA deficient human PC3 flu cells xenografted SCID mouse at 2 uCi, iv after 5 hrs; details: in vivo; outline: as §1
[16] = Ratio of drug level in tumor to stomach of human PSMA expressing PC3 PIP and PSMA deficient human PC3 flu cells xenografted SCID mouse at 2 uCi, iv after 30 mins; details: in vivo, 0.5 h
Outline: (§2)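 Male SCID mice carried subcutaneous xenografts: PSMA+ PC-3 PIP behind the left shoulder and PSMA− PC-3 flu behind the right, 1–5 × 10^6 cells in HBSS. Mice were used at 3–5 mm tumor diameter. 2 μCi was given by tail vein, and 4 mice per time point were killed by cervical dislocation. %ID/g came from a standard dilution of the dose, decay-corrected. Ratio is PIP tumor %ID/g to organ %ID/g.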

[17] = Ratio of drug level in tumor to muscle of human PSMA expressing PC3 PIP and PSMA deficient human PC3 flu cells xenografted SCID mouse at 2 uCi, iv after 30 mins; details: in vivo, 0.5 h; outline: as §1
[18] = Ratio of drug level in tumor to blood of human PSMA expressing PC3 PIP and PSMA deficient human PC3 flu cells xenografted SCID mouse at 2 uCi, iv after 60 mins
Outline: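 Male SCID mice carried subcutaneous xenografts of PSMA+ PC-3 PIP cells behind the left shoulder and PSMA− PC-3 flu cells behind the right (1–5 × 10^6 cells in HBSS), used at a tumour diameter of 3–5 mm. Each mouse received 2 μCi of radioiodinated tracer via the tail vein. Tissues were harvested at each time point for %ID/g against a standard dilution of the dose, decay-corrected. Ratios are PIP tumour:organ.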

[19] = Ratio of drug level in tumor to spleen of human PSMA expressing PC3 PIP and PSMA deficient human PC3 flu cells xenografted SCID mouse at 2 uCi, iv after 60 mins; details: in vivo, 1 h; outline: as §2
[20] = Ratio of drug level in tumor to muscle of human PSMA expressing PC3 PIP and PSMA deficient human PC3 flu cells xenografted SCID mouse at 2 uCi, iv after 60 mins; details: in vivo, 1 h; outline: as §1
[21] = Ratio of drug level in tumor to bladder of human PSMA expressing PC3 PIP and PSMA deficient human PC3 flu cells xenografted SCID mouse at 2 uCi, iv after 2 hrs; details: in vivo; outline: as §1
[22] = Ratio of drug level in tumor to heart of human PSMA expressing PC3 PIP and PSMA deficient human PC3 flu cells xenografted SCID mouse at 2 uCi, iv after 5 hrs; details: in vivo; outline: as §1
[23] = Ratio of drug level in tumor to lung of human PSMA expressing PC3 PIP and PSMA deficient human PC3 flu cells xenografted SCID mouse at 2 uCi, iv after 5 hrs; details: in vivo; outline: as §1
Blood [24] = assay: Biodistribution in blood of PSMA expressing human PC3 PIP and PSMA deficient human PC3 flu cells xenografted SCID mouse at 2 uCi, iv after 30 mins; details: in vivo, 0.5 h
Lung = assay: Biodistribution in lung of PSMA expressing human PC3 PIP and PSMA deficient human PC3 flu cells xenografted SCID mouse at 2 uCi, iv after 30 mins; details: in vivo, 0.5 h
Liver [25] = assay: Biodistribution in liver of PSMA expressing human PC3 PIP and PSMA deficient human PC3 flu cells xenografted SCID mouse at 2 uCi, iv after 30 mins; details: in vivo, 0.5 h

O=C(O)CC[C@H](NC(=O)N[C@@H](CCCCNC(=O)c1ccc([18F])cc1)C(=O)O)C(=O)O
Ratio [1]: 15
Drug uptake (Spleen): 12.7 % ID/g
Drug uptake [2]: 1.7 % ID/g
Drug uptake [3]: 0.8 % ID/g
Drug uptake (Blood [4]): 0.7 % ID/g
Drug uptake (Heart): 0.2 % ID/g
Drug uptake (Stomach [5]): 0.25 % ID/g
Drug uptake (Kidney): 48 % ID/g
Drug uptake (Muscle tissue [6]): 0.5 % ID/g
Drug uptake [7]: 0.5 % ID/g
Drug uptake [8]: 0.3 % ID/g
Drug uptake (Stomach [9]): 0.3 % ID/g
Drug uptake [10]: 0.3 % ID/g
Drug uptake [11]: 3.7 % ID/g
Drug uptake (Liver [12]): 1 % ID/g
Drug uptake (Stomach [13]): 0.04 % ID/g
Drug uptake (Muscle tissue [14]): 0.1 % ID/g
Drug uptake [15]: 0.1 % ID/g
Ratio [16]: 11
Ratio [17]: 4
Kp at 1 h [18]: 9
Ratio [19]: 1
Ratio [20]: 13
Ratio [21]: 0.3
Ratio [22]: 117
Ratio [23]: 35
Drug uptake (Blood [24]): 2.5 % ID/g
Drug uptake (Lung): 1.7 % ID/g
Drug uptake (Liver [25]): 8.7 % ID/g
